The values below come from ChEMBL document CHEMBL1148106, “Potent cytotoxic lignans from Justicia procumbens and their effects on nitric oxide and tumor necrosis factor-alpha production in mouse macrophages” (J Nat Prod, 2002).

The structures appear in SMILES notation. pIC50: −log10 of the molar value. ≈ marks a conversion by molar mass, not a printed value. Numbered stars: 1 amine (or outer) side, 2 acyl side, 3 side chain; on linkers, the order of the positions; unused ones are H or OH. Bridge positions count the residues as written; N and C are the ends. Square brackets hold non-standard residues; d marks the D form. Peptide text beside a SMILES is read from it. I, II: the chains in the order shown. Actinocin(1to9) = Cc1c2oc3c(C)ccc(C(=O)[*:2])c3nc-2c(C(=O)[*:1])c(N)c1=O; NMeV = CN[C@H](C(=O)O)C(C)C; Sar = CNCC(=O)O

In experiment [1] the test system is RAW264.7. In words: Antiinflammatory activity in LPS-stimulated mouse RAW264.7 cells assessed as effect on TNFalpha formation at 30 uM pretreated 1 hr before LPS challenge measured after 24 hrs. In kind it is functional. The essentials:
(§1)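 Medium from RAW 264.7 macrophages (2 × 10⁵ cells/well, adhered overnight) pretreated 1 h at 37 °C with drug or 0.5% DMSO vehicle and then given 1 µg/mL LPS (E. coli 0111:B4) for 24 h. Supernatant stored at -70 °C, and TNF-α quantified by ELISA kit per manufacturer. Mean ± SEM, n = 3.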

The next experiment deals with HT-29. Put plainly: Cytotoxicity against human HT-29 cells by MTT assay. In kind it is functional. Particulars: read-out: ED50 (the source's name). The essentials: (§2)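 Cells grown in DMEM with 10% FBS plus antibiotics; assay medium supplemented with 10 mM HEPES pH 7.3, 37 °C CO2 incubator. (1-3) × 10³ cells/100 µL seeded, 6 h attachment, drug exposure 6 days. MTT added for 4 h at 37 °C, cells lysed in 10% SDS/0.01 M HCl, A550 read; cell death expressed as % MTT inhibition versus cell-only and medium-blank wells.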
On the technique in general: Formazan colour is commonly taken as a measure of viable cells.

A short description of experiment [2]: Cytotoxicity against human Hep3B cells by MTT assay. In kind it is functional, Hep 3B2. Conditions: read-out: ED50 (the source's name). The essentials: (§3)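 Human lines from ATCC grown in DMEM with 10% FBS, 2 mM L-glutamine, penicillin and streptomycin, plus 10 mM HEPES pH 7.3 for the assay. (1-3) × 10³ cells/well, 6 h attachment, then drug exposure for 6 days at 37 °C. MTT added for 4 h, cells lysed in 10% SDS/0.01 M HCl, A550 read. Death calculated as percent MTT inhibition.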

A short description of experiment [3]: Cytotoxicity against mouse 212 cells by MTT assay. Conditions: read-out: ED50 (the source's name). In kind it is functional. The essentials: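 Ha-ras-inducible NIH/3T3-derived 212 cells maintained in MEM alpha with 10% FBS and antibiotics, with 10 mM HEPES pH 7.3 added for the assay. Seeded at (1-3) × 10³ cells/well, allowed 6 h to attach, then exposed to drug 6 days at 37 °C. MTT pulse 4 h, SDS/HCl lysis, absorbance at 550 nm. Cell death expressed as percent MTT inhibition.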

The next experiment concerns HepG2. In words: Cytotoxicity against human HepG2 cells by MTT assay. Format: functional. Conditions: read-out: ED50 (the source's name). The essentials:
as §3

For experiment [4], the system named is RAW264.7. Put plainly: Antiinflammatory activity in LPS-stimulated mouse RAW264.7 cells assessed as effect on NO production pretreated 1 hr before LPS challenge measured after 24 hrs. In kind it is functional, cell-based. In a few lines: (§4)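 RAW 264.7 cells in DMEM with 10% FBS and antibiotics, 2 × 10⁵ cells/well, adhered overnight. Pretreated 1 h at 37 °C with drug or vehicle (final DMSO 0.5%), then stimulated with 1 µg/mL E. coli 0111:B4 LPS for 24 h. Medium nitrite measured by Griess reaction (sulfanilamide, HCl, naphthylethylenediamine, 10 min room temperature, A550) against a NaNO2 standard curve. Mean ± SEM, n = 3.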

Another experiment concerns Ca-Ski. In words: Cytotoxicity against human CaSKi cells by MTT assay. In kind it is functional. Particulars: read-out: ED50 (the source's name). In a few lines: as §3
Another experiment relates to SiHa. In words: Cytotoxicity against human SiHa cells by MTT assay. Particulars: for EC50: Homo sapiens, SiHa, read-out: ED50 (the source's name). Format: functional. In a few lines:
as §3

The subject of experiment [5] is RAW264.7. Put plainly: Antiinflammatory activity in LPS-stimulated mouse RAW264.7 cells assessed as effect on TNFalpha formation pretreated 1 hr before LPS challenge measured after 24 hrs. In kind it is functional, cell-based. The essentials:
as §1

For experiment [6], the system named is RAW264.7. In words: Antiinflammatory activity in LPS-stimulated mouse RAW264.7 cells assessed as effect on NO production at 30 uM pretreated 1 hr before LPS challenge measured after 24 hrs. Format: functional. The essentials: as §4
Another experiment has as its system HCT-116. Put plainly: Cytotoxicity against human HCT116 cells by MTT assay. Format: functional. Conditions: read-out: ED50 (the source's name). In a few lines:
as §2

For experiment [7], the system named is RAW264.7. Put plainly: Antiinflammatory activity in LPS-stimulated mouse RAW264.7 cells assessed as effect on NO production at 10 uM pretreated 1 hr before LPS challenge measured after 24 hrs. Format: functional. The essentials:
as §4

Experiment [8] is described as follows: Cytotoxicity against human MCF7-ras cells by MTT assay. In kind it is functional. Conditions: read-out: ED50 (the source's name). In a few lines:
as §2

Experiment [9] has as its system RAW264.7. In words: Antiinflammatory activity in LPS-stimulated mouse RAW264.7 cells assessed as effect on TNFalpha formation at 0.1 uM pretreated 1 hr before LPS challenge measured after 24 hrs. Format: functional. The essentials:
as §1

Experiment [10] deals with RAW264.7. In words: Antiinflammatory activity in LPS-stimulated mouse RAW264.7 cells assessed as effect on NO production at 1 uM pretreated 1 hr before LPS challenge measured after 24 hrs. Format: functional. The essentials: as §4
The next experiment deals with MCF7. Put plainly: Cytotoxicity against human MCF7 cells by MTT assay. Format: functional. Particulars: read-out: ED50 (the source's name). In a few lines: as §2
Experiment [11] has as its system RAW264.7. Put plainly: Antiinflammatory activity in LPS-stimulated mouse RAW264.7 cells assessed as effect on TNFalpha formation at 0.3 uM pretreated 1 hr before LPS challenge measured after 24 hrs. In kind it is functional. The essentials:
as §1

Experiment [12] deals with RAW264.7. In words: Antiinflammatory activity in LPS-stimulated mouse RAW264.7 cells assessed as effect on NO production at 0.3 uM pretreated 1 hr before LPS challenge measured after 24 hrs. Format: functional. The essentials:
as §4

Experiment [13] concerns RAW264.7. Put plainly: Antiinflammatory activity in LPS-stimulated mouse RAW264.7 cells assessed as effect on NO production at 3 uM pretreated 1 hr before LPS challenge measured after 24 hrs. Format: functional. The essentials: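 RAW 264.7 cells at 2 × 10⁵ per well in DMEM/10% FBS, adhered overnight. Pretreated 1 h at 37 °C with drug or vehicle (DMSO fixed at 0.5% final), then LPS (E. coli 0111:B4) 1 µg/mL for 24 h. Medium nitrite measured by Griess reaction (10 min RT, A550) against NaNO2 standard curve; mean ± SEM, n = 3, compared with control.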

The inhibition is the relative decrease from the control value, in per cent. For `COc1cc2c(O[C@@H]3OC[C@](O)(CO[C@@H]4OC[C@@H](O)[C@H](O)[C@H]4O)[C@H]3O[C@H]3OC[C@@H](O)[C@@H](O[C@@H]4OC[C@](O)(CO)[C@H]4O)[C@@H]3O)c3c(c(-c4ccc5c(c4)OCO5)c2cc1OC)C(=O)OC3`, the inhibition at 30 µM in the experiment on RAW264.7 [1] was -26%.

As to `COc1cc2c(O[C@@H]3OC[C@](O)(CO[C@@H]4OC[C@@H](O)[C@H](O)[C@H]4O)[C@H]3O[C@H]3OC[C@@H](O)[C@@H](O)[C@@H]3O)c3c(c(-c4ccc5c(c4)OCO5)c2cc1OC)C(=O)OC3`, the inhibition at 30 µM with RAW264.7 [1] came out at 18.7%.

As to `COc1cc2c(O[C@@H]3OC[C@](O)(CO)[C@H]3O[C@H]3OC[C@@H](O)[C@@H](O)[C@@H]3O)c3c(c(-c4ccc5c(c4)OCO5)c2cc1OC)C(=O)OC3`, the EC50 worked out at 6.7 µg/mL (≈ 10.4 µM) with HT-29, 3.1 µg/mL (≈ 4.81 µM) in experiment [2], 3.1 µg/mL (≈ 4.81 µM) in experiment [3] and 3.9 µg/mL (≈ 6.05 µM) with HepG2.

The term pIC50 denotes the IC50 on a negative log10 scale, so that one unit is a factor of ten. In the case of `CC(=N)NCc1cccc(CN)c1` [1400W], the pIC50 in the experiment with RAW264.7 [4] is 5.51.

On to `Cc1c2oc3c(C)ccc(C(=O)N[C@@H]4C(=O)N[C@H](C(C)C)C(=O)N5CCC[C@H]5C(=O)N(C)CC(=O)N(C)[C@@H](C(C)C)C(=O)O[C@@H]4C)c3nc-2c(C(=O)N[C@@H]2C(=O)N[C@H](C(C)C)C(=O)N3CCC[C@H]3C(=O)N(C)CC(=O)N(C)[C@@H](C(C)C)C(=O)O[C@@H]2C)c(N)c1=O` [DACTINOMYCIN] (I: T[dV]P[Sar][NMeV] / II: T[dV]P[Sar][NMeV]; ester I:1-I:C, II:1-II:C; linker I:N-II:N via Actinocin(1to9)), for which the EC50 in the experiment on Ca-Ski was found to be 0.0019 µg/mL (≈ 0.00151 µM). In the experiment on SiHa, this molecule showed an ED50 of 8.1 ×10⁻⁴ ug/ml.

With `C[C@@H]1C[C@H]2[C@@H]3CCC4=CC(=O)C=C[C@]4(C)[C@@]3(F)[C@@H](O)C[C@]2(C)[C@@]1(O)C(=O)CO` [DEXAMETHASONE], in the experiment with RAW264.7 [5], the negative logarithm of the IC50 (pIC50) was 6.15.

Turning to `COc1cc2c(O)c3c(c(-c4ccc5c(c4)OCO5)c2cc1OC)C(=O)OC3` [DIPHYLLIN], the inhibition at 30 µM in the experiment on RAW264.7 [1] is -22.2%; in the experiment on RAW264.7 [6], -0.5%. Besides, the EC50 with HT-29 worked out at 2.5 µg/mL (≈ 6.57 µM); in experiment [2], 3.6 µg/mL (≈ 9.46 µM); with HCT-116 it was 0.8 µg/mL (≈ 2.1 µM); in experiment [3], 2.7 µg/mL (≈ 7.1 µM); in the experiment with HepG2 it was 0.4 µg/mL (≈ 1.05 µM). In addition, the inhibition at 10 µM in the experiment with RAW264.7 [7] was -28.4%.

With `O=c1[nH]cc(F)c(=O)[nH]1` [FLUOROURACIL], the EC50 with HT-29 was 0.074 µg/mL (≈ 0.569 µM); in experiment [2], 0.0715 µg/mL (≈ 0.55 µM); in the experiment on HCT-116 it was 0.48 µg/mL (≈ 3.69 µM); with HepG2, 0.033 µg/mL (≈ 0.254 µM).

For `COc1cc2c(OC)c3c(c(-c4ccc5c(c4)OCO5)c2cc1OC)C(=O)OC3` [JUSTICIDIN A], the EC50 came out at 0.003 µg/mL (≈ 0.00761 µM) in the experiment on Ca-Ski; 0.0074 µg/mL (≈ 0.0188 µM) in the experiment with SiHa; 0.074 µg/mL (≈ 0.188 µM) in experiment [8]; 0.029 µg/mL (≈ 0.0735 µM) in [2]; 0.0227 µg/mL (≈ 0.0576 µM) in experiment [3]; 0.39 µg/mL (≈ 0.989 µM) in the experiment with MCF7. Also, the EC50 in the experiment on HepG2 stood at 0.02 µg/mL (≈ 0.0507 µM). The inhibition at 0.1 µM with RAW264.7 [9] was -6%. Also, the inhibition at 1 µM in the experiment on RAW264.7 [10] was determined as 19.8%. Moreover, the inhibition at 0.3 µM in the experiment on RAW264.7 [11] is -158%; with RAW264.7 [12] it was 20.3%.

As to `COc1cc2c(O[C@@H]3OC[C@](O)(CO)[C@H]3O)c3c(c(-c4ccc5c(c4)OCO5)c2cc1OC)C(=O)OC3` [TUBERCULATIN], the EC50 worked out at 0.12 µg/mL (≈ 0.234 µM) in the experiment on SiHa; 0.09 µg/mL (≈ 0.176 µM) in [8]; 0.29 µg/mL (≈ 0.566 µM) in the experiment on HT-29; 0.014 µg/mL (≈ 0.0273 µM) in experiment [2]; 0.28 µg/mL (≈ 0.546 µM) in the experiment on HCT-116; 0.97 µg/mL (≈ 1.89 µM) with MCF7. In addition, the EC50 in the experiment on HepG2 came out at 0.04 µg/mL (≈ 0.0781 µM). Besides, the inhibition at 3 µM in the experiment with RAW264.7 [13] is 16.9%.
